Assay results taken from ChEMBL document CHEMBL3352043, “Discovery of small-molecule inhibitors selectively targeting the DNA-binding domain of the human androgen receptor” (J Med Chem, 2014).
Positions count from the first letter of the chain named. Active and inactive are the calls of the source.

What was measured:
[1] = tested on: T1, Androgen receptor (Homo sapiens), P10275 [Y594D]; assay: Inhibition of human androgen receptor Y594D mutant expressed in human PC3 cells assessed as inhibition of transcription activity after 24 hrs by luciferase reporter gene assay; format: cell-based; details: PC-3
T1 sequence (whole entry): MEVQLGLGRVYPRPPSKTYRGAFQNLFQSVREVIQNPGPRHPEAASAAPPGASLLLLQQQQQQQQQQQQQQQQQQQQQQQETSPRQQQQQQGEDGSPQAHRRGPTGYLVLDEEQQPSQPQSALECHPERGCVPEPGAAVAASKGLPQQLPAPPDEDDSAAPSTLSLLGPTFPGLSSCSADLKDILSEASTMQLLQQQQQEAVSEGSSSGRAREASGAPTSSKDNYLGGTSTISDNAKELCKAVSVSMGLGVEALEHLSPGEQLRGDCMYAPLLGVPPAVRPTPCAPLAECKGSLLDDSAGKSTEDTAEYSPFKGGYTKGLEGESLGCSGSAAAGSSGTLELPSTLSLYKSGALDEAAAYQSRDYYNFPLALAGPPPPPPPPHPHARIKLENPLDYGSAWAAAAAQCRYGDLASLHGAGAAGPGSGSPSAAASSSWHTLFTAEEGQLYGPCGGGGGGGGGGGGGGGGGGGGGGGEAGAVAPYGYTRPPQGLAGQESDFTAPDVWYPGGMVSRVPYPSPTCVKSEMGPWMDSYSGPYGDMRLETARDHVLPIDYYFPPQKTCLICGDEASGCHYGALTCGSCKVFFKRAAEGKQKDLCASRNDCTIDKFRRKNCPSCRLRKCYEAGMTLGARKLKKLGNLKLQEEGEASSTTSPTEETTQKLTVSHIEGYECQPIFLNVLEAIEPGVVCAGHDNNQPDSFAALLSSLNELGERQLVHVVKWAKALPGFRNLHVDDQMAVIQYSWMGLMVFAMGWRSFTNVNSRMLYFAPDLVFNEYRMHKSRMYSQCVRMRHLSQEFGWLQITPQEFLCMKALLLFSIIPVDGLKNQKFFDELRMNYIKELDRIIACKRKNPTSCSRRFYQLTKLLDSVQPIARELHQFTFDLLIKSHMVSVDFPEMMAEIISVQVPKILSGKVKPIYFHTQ
Procedure, shortened: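 PC3 cells were starved 5 days in RPMI 1640 with 5% charcoal-stripped serum and seeded at 5000 cells/well. After 24 h they were cotransfected with AR-V7 or hAR mutant plasmid plus 50 ng ARR3tk-luciferase. At 48 h post-transfection, compounds were added for 24 h with 0.1 nM R1881. Luminescence was read from passive-lysis-buffer lysates; mutant tests used 10 μM.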

[2] = molecular target: T2, Androgen receptor (Homo sapiens) (UniProt P10275); assay: Displacement of androgen from androgen receptor (unknown origin) by Polarscreen competitor green assay
T2 sequence (whole entry): T1 sequence (whole entry) with D594Y

[3] = molecular target: T2, Androgen receptor (Homo sapiens); assay: Binding affinity to biotinylated androgen receptor LBD (unknown origin) expressed in Escherichia coli BL21 by biolayer interferometry assay
[4] = molecular target: T3, Estrogen receptor (Homo sapiens) (UniProt P03372); assay: Inhibition of ERalpha (unknown origin) transcriptional activity at […]
T3 sequence (whole entry): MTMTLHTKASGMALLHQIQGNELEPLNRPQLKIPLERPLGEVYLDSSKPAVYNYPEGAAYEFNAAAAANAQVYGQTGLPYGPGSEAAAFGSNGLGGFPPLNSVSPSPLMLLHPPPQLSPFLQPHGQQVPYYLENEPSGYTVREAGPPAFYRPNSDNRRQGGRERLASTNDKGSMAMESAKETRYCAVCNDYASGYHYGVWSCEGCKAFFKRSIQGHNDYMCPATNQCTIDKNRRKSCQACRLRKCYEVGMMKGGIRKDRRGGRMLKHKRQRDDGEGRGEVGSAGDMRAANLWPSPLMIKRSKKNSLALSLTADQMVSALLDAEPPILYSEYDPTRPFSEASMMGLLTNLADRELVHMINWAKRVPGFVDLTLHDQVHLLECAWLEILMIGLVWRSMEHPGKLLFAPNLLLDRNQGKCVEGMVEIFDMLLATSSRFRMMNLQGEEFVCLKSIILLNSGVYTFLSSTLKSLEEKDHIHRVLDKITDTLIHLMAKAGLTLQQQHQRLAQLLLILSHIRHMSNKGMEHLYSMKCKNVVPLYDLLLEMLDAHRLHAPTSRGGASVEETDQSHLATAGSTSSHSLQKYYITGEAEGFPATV
Procedure, shortened: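 MCF-7 cells stably carrying an ERE-luciferase reporter were stimulated with 1 nM estradiol and treated with compound. Luciferase luminescence was read from passive-lysis-buffer lysates.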

Brc1ncn(-c2csc(N3CCOCC3)n2)c1Br
inactive: inhibition [1] | inhibition [2] | Activity [3] | inhibition [4]

c1ccc(-c2csc(N3CCOCC3)n2)cc1
inactive: inhibition [1] | Activity [2] | inhibition [3] | inhibition [4]
